Experimental data of several laboratories.
Target: G protein-coupled receptor kinase 4 (GRK4, Homo sapiens, UniProt P32298)

CN(C)c1ncc(F)c(-c2cnn3ncccc23)n1  remaining binding (binding; 1 µM): 100%
COc1cnc(Nc2cccc(S(N)(=O)=O)c2)nc1N1CCN(c2ccccc2)C(=O)C1  remaining binding (binding; competition with immobilised ligand; 1 µM): 100%
O=C(NCCCN1CCOCC1)c1ccc(Nc2ncc(Cl)c(-c3ccc(Cl)s3)n2)cc1  remaining binding (binding; competition with immobilised ligand; 1 µM): 2.7%
C[C@@H]1CCN(c2nccc(-c3cnn4ncccc34)n2)C1  remaining binding (binding; 1 µM): 56%
O=C(NCCCN1CCOCC1)c1ccc(Nc2nccc(-c3cc4ccccc4s3)n2)cc1  remaining binding (binding; competition with immobilised ligand; 1 µM): 1.4%
COc1cccc(CNC(=O)c2nc3scc(COCc4ccc(C(=O)O)cc4)c3c(=O)[nH]2)c1  remaining binding (cell-free assay; competition with immobilised ligand; 1 µM): 72.1%
CCN1CCN(Cc2ccc(C(=O)Nc3ccc(C)c(Oc4ccc5c(c4)CC(=O)N5)c3)cc2C(F)(F)F)CC1  remaining binding (binding; competition with immobilised ligand; 1 µM): 100%
O=C(Nc1cccnn1)N1CC(C/C=C/c2cncc(Oc3ccc(C(F)(F)F)cn3)n2)C1  remaining binding (cell-free assay; competition with immobilised ligand; 1 µM): 100%
CN(c1nccc(-c2cnn3ncccc23)n1)C1CC1  remaining binding (binding; 1 µM): 72%
O=C(c1ccc(Nc2ncc(Cl)c(-c3cc4ccccc4s3)n2)cc1)N1CCC(N2CCCC2)CC1  remaining binding (binding; competition with immobilised ligand; 1 µM): 3.5%
CN(C)c1nccc(-c2cnc3ncccn23)n1  remaining binding (binding; 1 µM): 88%
O=C(NCC1CCOCC1)c1n[nH]cc1NC(=O)c1c(F)cccc1F  remaining binding (binding; competition with immobilised ligand; 1 µM): 100%
CCCCN(CCCC)C(=O)CN1C[C@H](c2cc(OC)c3c(c2)OCO3)[C@@H](C(=O)O)[C@@H]1CC(C)(C)CCC  remaining binding (cell-free assay; competition with immobilised ligand; 1 µM): 100%
Nc1ncc2c(n1)-c1c([nH]c3ccc(C#CC4CC4)cc13)CCCC2  remaining binding (binding; competition with immobilised ligand; 1 µM): 91%
CC1CCCN1c1nccc(-c2cnn3ncccc23)n1 (stereo not drawn)  remaining binding (binding; 1 µM): 75%
Nc1cnc(N2CCc3cc(S(=O)(=O)Nc4c(F)cc(Cl)cc4F)cc(N4CCCC4=O)c32)nc1  remaining binding (cell-free assay; competition with immobilised ligand; 1 µM): 100%
C=CC(=O)N1CCC(C(=O)NCC(=O)N2CCN(c3nc(-c4cnc(N)nc4C(F)F)nc(N4CCOCC4)n3)CC2)CC1  remaining binding (binding; competition with immobilised ligand; 1 µM): 100%
O=C1CCc2cc(Nc3cc(OC4CCOCC4)c([N+](=O)[O-])cc3Cl)ccc2N1  remaining binding (cell-free assay; competition with immobilised ligand; 1 µM): 100%
COc1ncc2cc3ccccc3nc2c1C#N  remaining binding (cell-free assay; competition with immobilised ligand; 5 µM): 99%
CN(C)c1nccc(-c2cnn3ncccc23)n1  remaining binding (binding; 1 µM): 100%
COc1ccc2c(O[C@@H]3C[C@H]4C(=O)N[C@]5(C(=O)O)CC5/C=C\CCCCC[C@H](NC(=O)OC5CCCC5)C(=O)N4C3)cc(-c3csc(NC(=O)C(C)C)n3)nc2c1C (stereo partly drawn)  remaining binding (cell-free assay; competition with immobilised ligand; 1 µM): 67%
